Measurements: ChEMBL document CHEMBL4052823, “Extra Sugar on Vancomycin: New Analogues for Combating Multidrug-Resistant Staphylococcus aureus and Vancomycin-Resistant Enterococci” (J Med Chem, 2018)
Values after ≈ are worked out from the molar mass of the structure shown. Active and inactive are the calls of the source. The calls are words filed in the database; no cut-off is given here.

Assays:
[1] = AUC (infinity) in CD1 mouse at 5 mg/kg, iv; type: ADME, organism-based; parameters: dose 5 mg/kg, route intravenous, time infinity; settings: in vivo
Method in brief: (§1)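 Fasted male CD-1 mice (18−22 g), 5 mg/kg single dose into the tail vein, 6 per group. Blood sampled at 0.25, 0.75, 2, 4, 8 and 24 h and analysed by UPLC-MS/MS. T1/2, AUClast, AUCINF_obs, CL_obs, MRTINF_obs and VSS_obs were calculated for each animal from its time−concentration curve.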

[2] = MRT (infinity) in CD1 mouse at 5 mg/kg, iv; type: ADME, organism-based; settings: in vivo; method in brief: as §1
Enterococcus faecium [3] = assay: Antibacterial activity against glycopeptide-resistant Enterococcus faecium Efm-HS-06188 vanA after 24 hrs by broth microdilution method; type: functional; settings: Efm-HS-06188, 24 h
Method in brief: (§2)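 Broth microdilution in cation-adjusted Mueller-Hinton II broth. DMSO stocks were diluted in broth and twofold serially from 128 to 0.0625 μg/mL or lower. Each well was inoculated with ~10^5 CFU of exponential-phase bacteria and incubated at 37 °C for 24 h. MIC was the lowest concentration giving complete growth inhibition, read per CLSI. Growth controls contained broth plus DMSO.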

Blood = assay: Drug uptake in CD1 mouse blood at 5 mg/kg, iv; type: ADME, organism-based; settings: in vivo; method in brief: as §1
Enterococcus faecium [4] = assay: Antibacterial activity against glycopeptide-resistant Enterococcus faecium Efm-HS-vb01 vanB after 24 hrs by broth microdilution method; type: functional; settings: Efm-HS-vb01, 24 h; method in brief: as §2
[5] = Volume of distribution at steady state in CD1 mouse at 5 mg/kg, iv; type: ADME, organism-based; settings: in vivo, read-out: Vdss
Method in brief: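 Fasted male CD-1 mice (18−22 g), 5 mg/kg single dose into the tail vein, 6 per group. T1/2, AUClast, AUCINF_obs, CL_obs, MRTINF_obs and VSS_obs were calculated for each animal from its time−concentration curve.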

Staphylococcus aureus [6] = assay: Potency index, ratio of telavancin MIC90 to test compound MIC90 for vancomycin/methicillin-susceptible Staphylococcus aureus Newman […]; type: functional
Enterococcus faecium [7] = assay: Antibacterial activity against glycopeptide-resistant Enterococcus faecium Efm-HS-08257 vanM after 24 hrs by broth microdilution method; type: functional; settings: Efm-HS-08257, 24 h; method in brief: as §2
[8] = Clearance in CD1 mouse at 5 mg/kg, iv; type: ADME, organism-based; settings: in vivo; method in brief: as §1
Staphylococcus aureus [9] = assay: Antibacterial activity against methicillin-resistant Staphylococcus aureus USA300 LAC infected in BALB/c mouse assessed as increase in mouse survival rate at 7 mg/kg, ip administered as single dose after 10 days relative to control; type: functional, organism-based
Method in brief: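 Female BALB/c mice, 6−8 weeks old, were anesthetized with pentobarbital and infected retro-orbitally with ~2.35 × 10^8 CFU of exponential-phase USA300 LAC, 15 per group. A single 7 mg/kg ip dose was given 1 h after infection. Deaths were recorded daily to build survival curves.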

Enterococcus faecium [10] = assay: Antibacterial activity against glycopeptide-resistant Enterococcus faecium Efm-HS-0649 vanA after 24 hrs by broth microdilution method; type: functional; settings: Efm-HS-0649, 24 h; method in brief: as §2
[11] = AUClast in CD1 mouse at 5 mg/kg, iv; type: ADME, organism-based; parameters: dose 5 mg/kg, route intravenous, time 0 - last; settings: in vivo; method in brief: as §1
[12] = Half life in CD1 mouse at 5 mg/kg, iv; type: ADME, organism-based; settings: in vivo; method in brief: as §1
Staphylococcus aureus [13] = assay: Antibacterial activity against vancomycin/methicillin-susceptible Staphylococcus aureus Newman […] after 24 hrs by broth microdilution method; type: functional
Method in brief: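 Broth microdilution in cation-adjusted Mueller-Hinton II broth. […] Each well received ~10^5 CFU of exponential-phase bacteria and was incubated at 37 °C for 24 h. MIC was taken as the lowest concentration giving complete growth inhibition, interpreted per CLSI.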

Staphylococcus aureus [14] = assay: Antibacterial activity against healthcare-associated methicillin-resistant/vancomycin-intermediate Staphylococcus aureus Mu50 after 24 hrs by broth microdilution method; type: functional; settings: Mu50, 24 h; method in brief: as §2
Enterococcus faecium [15] = assay: Antibacterial activity against glycopeptide-resistant Enterococcus faecium Efm-HS-0847 vanM after 24 hrs by broth microdilution method; type: functional; settings: Efm-HS-0847, 24 h; method in brief: as §2
Enterococcus faecium [16] = assay: Potency index, ratio of telavancin MIC90 to test compound MIC90 for glycopeptide-resistant Enterococcus faecium Efm-HS-vb01 vanB; type: functional
Enterococcus faecium [17] = assay: Potency index, ratio of oritavancin MIC90 to test compound MIC90 for glycopeptide-resistant Enterococcus faecium Efm-HS-vb01 vanB; type: functional

| Structure (SMILES) | AUC(0-inf) [1] [ng·h/mL] | MRT inf [2] [h] | MIC (Enterococcus faecium [3]) [µg/mL] | Drug uptake (Blood) [µg/mL] | MIC (Enterococcus faecium [4]) [µg/mL] | Vd [5] [L/kg] | Ratio (Staphylococcus aureus [6]) | MIC (Enterococcus faecium [7]) [µg/mL] | clearance [8] [mL/min/kg] | Activity (Staphylococcus aureus [9]) | MIC (Enterococcus faecium [10]) [µg/mL] | AUC(0-t) [11] [ng·h/mL] | half-life [12] [h] | MIC90 (Staphylococcus aureus [13]) [µg/mL] | MIC90 (Staphylococcus aureus [14]) [µg/mL] | MIC (Enterococcus faecium [15]) [µg/mL] | Ratio (Enterococcus faecium [16]) | Ratio (Enterococcus faecium [17]) |
| --- | --- | --- | --- | --- | --- | --- | --- | --- | --- | --- | --- | --- | --- | --- | --- | --- | --- | --- |
| CN[C@H](CC(C)C)C(=O)N[C@H]1C(=O)N[C@@H](CC(N)=O)C(=O)N[C@H]2C(=O)N[C@H]3C(=O)N[C@H](C(=O)N[C@H](C(=O)O)c4cc(O)c(CNCCCNC(=O)[C@H](O)[C@@H](O)[C@H](O)[C@H](O)CO)c(O)c4-c4cc3ccc4O)[C@H](O)c3ccc(c(Cl)c3)Oc3cc2cc(c3O[C@@H]2O[C@H](CO)[C@@H](O)[C@H](O)[C@H]2O[C@H]2C[C@](C)(NCc3ccc(-c4ccc(C(F)(F)F)cc4)cc3)[C@H](O)[C@H](C)O2)Oc2ccc(cc2Cl)[C@H]1O | 13400 | 4.79 | 1 (≈ 0.513 µM) | > 1 | 0.5 (≈ 0.257 µM) | 1.83 | 8 - 16 | 4 (≈ 2.05 µM) | 6.4 | Active | 2 (≈ 1.03 µM) | 10700 | 3.72 | 0.06 (≈ 0.0308 µM) | 0.25 (≈ 0.128 µM) | 8 (≈ 4.11 µM) | – | – |
| CN[C@H](CC(C)C)C(=O)N[C@H]1C(=O)N[C@@H](CC(N)=O)C(=O)N[C@H]2C(=O)N[C@H]3C(=O)N[C@H](C(=O)N[C@H](C(=O)O)c4cc(O)c(CN[C@H]5C(O)O[C@H](CO)[C@H](O)[C@@H]5O)c(O)c4-c4cc3ccc4O)[C@H](O)c3ccc(c(Cl)c3)Oc3cc2cc(c3O[C@@H]2O[C@H](CO)[C@@H](O)[C@H](O)[C@H]2O[C@H]2C[C@](C)(NCc3ccc(-c4ccc(C(F)(F)F)cc4)cc3)[C@H](O)[C@H](C)O2)Oc2ccc(cc2Cl)[C@H]1O (some centres undefined) | 24300 | 4.41 | 1 (≈ 0.533 µM) | > 1 | ≤ 0.06 | 0.9 | 8 - 16 | 2 (≈ 1.07 µM) | 3.45 | Active | 1 (≈ 0.533 µM) | 20100 | 3.45 | 0.015 (≈ 0.008 µM) | 0.12 (≈ 0.064 µM) | 4 (≈ 2.13 µM) | 16 | 4 |
